Measurements taken from ChEMBL document CHEMBL1134139, “Synthesis and biological activity of novel macrocyclic antifungals. modification of the tyrosine moiety of the lipopeptidolactone FR901469” (2001).
Values after ≈ are worked out from the molar mass of the structure shown. Numbered stars: 1 amine (or outer) side, 2 acyl side, 3 side chain; on linkers, the order of the positions; unused ones are H or OH. Bridge positions count the residues as written; N and C are the ends. Square brackets hold non-standard residues; d marks the D form. Peptide text beside a SMILES is read from it. Gln(3R-OH) = NC(=O)C[C@@H](O)[C@H](N)C(=O)O; X1 = CCCCCCCCCCCCC[C@H](CC(=O)[*:1])O[*:2]; Pro(3S-OH) = O=C(O)[C@H]1NCC[C@@H]1O; d(aThr) = C[C@@H](O)[C@@H](N)C(=O)O; Hyp = O=C(O)[C@@H]1C[C@@H](O)CN1; Orn = NCCC[C@H](N)C(=O)O

Legend:
Candida tropicalis = experiment: In vitro antifungal activity against Candida tropicalis 8001 by agar dilution method using Sabouraud Dextrose agar.; format: functional
Outline: (§1)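 Agar dilution on Sabouraud Dextrose agar. MIC taken as the lowest concentration that inhibits visible growth.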

Candida parapsilosis = experiment: In vitro antifungal activity against Candida parapsilosis 15001 by agar dilution method using Sabouraud Dextrose agar.; format: functional; settings: Lodderomyces parapsilosis; outline: as §1
[1] = system: Meyerozyma guilliermondii; experiment: In vitro antifungal activity against Candida guilliermondii FP587 by agar dilution method using Sabouraud Dextrose agar.; format: functional; outline: as §1
Candida albicans [2] = experiment: In vitro antifungal activity against Candida albicans FP579 by agar dilution method using Sabouraud Dextrose agar.; format: functional; outline: as §1
Candida albicans [3] = experiment: In vitro Antifungal activity against Candida albicans FP633 by agar dilution method using Sabouraud Dextrose agar.; format: functional; outline: as §1
Mus musculus [4] = species on record: Mus musculus; experiment: Ability to hemolyze ICR mouse RBCs at 1 mg/mL using microtiter red blood cell hemolysis assay.
Mus musculus [5] = experiment: Compound was evaluated in vivo for antifungal activity and efficacy in disseminated murine candidiasis was determined; format: functional
Candida albicans [6] = experiment: In vitro antifungal activity against Candida albicans FP633 by agar dilution method using Sabouraud Dextrose agar; format: functional; outline: as §1
Candida albicans [7] = experiment: Compound was evaluated in vivo for antifungal activity and efficacy in disseminated murine candidiasis caused by candida albicans FP633; format: functional
[8] = Candida tropicalis, read-out: MIC

Row | MIC (Candida tropicalis) [µg/mL] | MIC (Candida tropicalis; [8]) [µg/mL] | MIC (Candida parapsilosis) [µg/mL] | MIC [1] [µg/mL] | MIC (Candida albicans [2]) [µg/mL] | MIC (Candida albicans [3]) [µg/mL] | MIC (Candida albicans [6]) [µg/mL] | SMILES | Hemolytic activity (Mus musculus [4]) [%] | ED50 (Mus musculus [5]) [mg/kg] | ED50 (Candida albicans [7]) [mg/kg]
1 | 1.56 (≈ 0.963 µM) | 1.56 (≈ 0.963 µM) | 0.78 (≈ 0.482 µM) | 0.78 (≈ 0.482 µM) | 1.56 (≈ 0.963 µM) | 0.78 (≈ 0.482 µM) |  | CCCCCCCCCCCCC[C@@H]1CC(=O)N[C@@H]([C@@H](C)O)C(=O)N[C@H](C)C(=O)N[C@@H](Cc2ccc(O)c(NC(=O)CCN)c2)C(=O)N[C@@H](C(C)C)C(=O)N2C[C@H](O)C[C@H]2C(=O)N[C@@H]([C@@H](C)O)C(=O)N[C@@H]([C@@H](C)O)C(=O)N2CC[C@H](O)[C@H]2C(=O)N[C@@H]([C@H](O)CC(N)=O)C(=O)NCC(=O)N[C@@H]([C@@H](C)O)C(=O)N[C@@H](CCCN)C(=O)O1 | 49 |  | 
2 | 1.56 | 1.56 | 1.56 | 1.56 | 1.56 | 1.56 |  | CCCCCCCCCCCCC[C@H](CC(=O)N[C@@H](C(=O)N[C@H](C)C(=O)N[C@@H](Cc1ccc(O)c(NC(=O)CCN)c1)C(=O)N[C@H](C(=O)N1C[C@H](O)C[C@H]1C(=O)N[C@@H](C(=O)N[C@H](C(=O)N1CC[C@H](O)[C@H]1C(=O)N[C@H](C(=O)NCC(=O)N[C@@H](C(N)=O)[C@@H](C)O)[C@H](O)CC(N)=O)[C@@H](C)O)[C@@H](C)O)C(C)C)[C@@H](C)O)OC(=O)[C@@H](C)CCCNC(C)=O.Cl | 23 |  | 
3 | 1.56 (≈ 0.997 µM) | 1.56 (≈ 0.997 µM) | 1.56 (≈ 0.997 µM) | 0.78 (≈ 0.498 µM) | 1.56 (≈ 0.997 µM) | 0.78 (≈ 0.498 µM) |  | CCCCCCCCCCCCC[C@H](CC(=O)N[C@@H](C(=O)N[C@H](C)C(=O)N[C@@H](Cc1ccc(O)c(N)c1)C(=O)N[C@H](C(=O)N1C[C@H](O)C[C@H]1C(=O)N[C@@H](C(=O)N[C@H](C(=O)N1CC[C@H](O)[C@H]1C(=O)N[C@H](C(=O)NCC(=O)N[C@@H](C(N)=O)[C@@H](C)O)[C@H](O)CC(N)=O)[C@@H](C)O)[C@@H](C)O)C(C)C)[C@@H](C)O)OC(=O)[C@@H](C)CCCN | 100 |  | 
4 | 0.78 (≈ 0.492 µM) | 0.78 (≈ 0.492 µM) | 0.78 (≈ 0.492 µM) | 0.78 (≈ 0.492 µM) | 0.78 (≈ 0.492 µM) | 0.39 (≈ 0.246 µM) |  | CCCCCCCCCCCCC[C@H](CC(=O)N[C@@H](C(=O)N[C@H](C)C(=O)N[C@@H](Cc1ccc(O)c(Cl)c1)C(=O)N[C@H](C(=O)N1C[C@H](O)C[C@H]1C(=O)N[C@@H](C(=O)N[C@H](C(=O)N1CC[C@H](O)[C@H]1C(=O)N[C@H](C(=O)NCC(=O)N[C@@H](C(N)=O)[C@@H](C)O)[C@H](O)CC(N)=O)[C@@H](C)O)[C@@H](C)O)C(C)C)[C@@H](C)O)OC(=O)[C@@H](C)CCCN | 97 |  | 
5 | 0.78 (≈ 0.489 µM) | 0.78 (≈ 0.489 µM) | 0.78 (≈ 0.489 µM) | 0.78 (≈ 0.489 µM) | 0.78 (≈ 0.489 µM) | 0.39 (≈ 0.245 µM) |  | CCCCCCCCCCCCC[C@H](CC(=O)N[C@@H](C(=O)N[C@H](C)C(=O)N[C@@H](Cc1ccc(O)c([N+](=O)[O-])c1)C(=O)N[C@H](C(=O)N1C[C@H](O)C[C@H]1C(=O)N[C@@H](C(=O)N[C@H](C(=O)N1CC[C@H](O)[C@H]1C(=O)N[C@H](C(=O)NCC(=O)N[C@@H](C(N)=O)[C@@H](C)O)[C@H](O)CC(N)=O)[C@@H](C)O)[C@@H](C)O)C(C)C)[C@@H](C)O)OC(=O)[C@@H](C)CCCN | 100 | 0.45 | 
6 | 1.56 (≈ 0.98 µM) | 1.56 (≈ 0.98 µM) | 1.56 (≈ 0.98 µM) | 0.78 (≈ 0.49 µM) | 0.78 (≈ 0.49 µM) | 0.39 (≈ 0.245 µM) |  | CCCCCCCCCCCCC[C@H](CC(=O)N[C@@H](C(=O)N[C@H](C)C(=O)N[C@@H](Cc1ccc(O)cc1)C(=O)N[C@H](C(=O)N1C[C@H](O)C[C@H]1C(=O)N[C@@H](C(=O)N[C@H](C(=O)N1CC[C@H](O)[C@H]1C(=O)N[C@H](C(=O)NCC(=O)N[C@@H](C(N)=O)[C@@H](C)O)[C@H](O)CC(N)=O)[C@@H](C)O)[C@@H](C)O)C(C)C)[C@@H](C)O)OC(=O)[C@@H](C)CCCNC(C)=O | 5 |  | 
7 | 0.39 (≈ 0.254 µM) | 0.39 (≈ 0.254 µM) | 0.39 (≈ 0.254 µM) | 0.39 (≈ 0.254 µM) | 0.39 (≈ 0.254 µM) |  | 0.39 (≈ 0.254 µM) | CCCCCCCCCCCCC[C@@H]1CC(=O)N[C@H]([C@@H](C)O)C(=O)N[C@H](C)C(=O)N[C@@H](Cc2ccc(O)cc2)C(=O)N[C@@H](C(C)C)C(=O)N2C[C@H](O)C[C@H]2C(=O)N[C@H]([C@@H](C)O)C(=O)N[C@@H]([C@@H](C)O)C(=O)N2CC[C@H](O)[C@H]2C(=O)N[C@@H]([C@H](O)CC(N)=O)C(=O)NCC(=O)N[C@H]([C@@H](C)O)C(=O)N[C@@H](CCCN)C(=O)O1 [FR-901469] ([d(aThr)][dA]YV[Hyp][d(aThr)]T[Pro(3S-OH)][Gln(3R-OH)]G[d(aThr)][Orn]; linker N-C via X1) | 100 |  | 0.88
